Screening data from PubChem.
TCR CD3 inh – blocks the human TCR-CD3 interaction | TAMRA-labeled TCR probe fluorescence, biochemical | inhibition, % at 9.4 µM | hit rate 0.37% among 360,000 | AID 651800; in the data active means inhibition above about 19%;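 further: recombinant mutant TCR 2C K166C tagged with TAMRA read by polarization; 0% = receptor in buffer alone and 100% = receptor with positive control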
SIAE inh – human SIAE inhibition, primary screen. Q9HAT2. SIAE FP-Rh probe binding, fluorescence polarization. inhibition, % at 9.66 µM. hit rate 0.69% among 370,000;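 active means inhibition above a cutoff: mean of compounds within the control limits plus 3 SD of those, cut at about 17% in these data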;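 further: 0% = plate median of compound wells and 100% = probe without SIAE protein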
Target sequence (Q9HAT2 whole entry, looked up): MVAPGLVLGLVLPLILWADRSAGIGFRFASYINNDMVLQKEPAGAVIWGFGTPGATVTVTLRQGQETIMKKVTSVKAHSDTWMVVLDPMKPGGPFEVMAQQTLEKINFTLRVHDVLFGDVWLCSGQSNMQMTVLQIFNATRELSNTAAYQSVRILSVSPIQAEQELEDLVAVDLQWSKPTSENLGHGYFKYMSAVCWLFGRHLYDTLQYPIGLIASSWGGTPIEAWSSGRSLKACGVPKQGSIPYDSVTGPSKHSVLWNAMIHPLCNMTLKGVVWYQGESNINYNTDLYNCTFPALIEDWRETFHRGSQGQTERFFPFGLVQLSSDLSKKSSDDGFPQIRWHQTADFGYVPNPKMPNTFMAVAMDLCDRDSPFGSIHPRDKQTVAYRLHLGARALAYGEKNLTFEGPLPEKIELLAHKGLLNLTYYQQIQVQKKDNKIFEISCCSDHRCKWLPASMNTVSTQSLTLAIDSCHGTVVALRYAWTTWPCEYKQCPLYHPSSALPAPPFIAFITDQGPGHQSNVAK
PRMT1 inh – blocks human protein arginine methyltransferase 1; recombinant PRMT1, activity-based probe fluorescence polarization; inhibition, % at 2.79 µM; hit rate 1.3% among 370,000;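 active means inhibition above about 21% made by adding two undisclosed values, limit read from the data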
ABHD4 inh – inhibits mouse alpha/beta hydrolase domain 4; hit rate 0.54% among 370,000; Q8VD66; inhibition, % at 8.92 µM; purified mABHD4, FP-Rh probe fluorescence polarization;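 active means inhibition exceeding the mean over every tested compound plus 3 SD, cut at about 30% in these data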;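 further: 0% = plate median of compound wells and 100% = S159A mutant with DMSO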
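Assay system: wild-type mouse ABHD4 protein; compound: single nominal dose of 8.92 µM, 0.89% DMSO final; schedule: 45 min + 60 min at 25 °C; measured by: FP readout, ex 525 nm / em 598 nm; evaluation: % inhibition of FP-Rh probe binding versus controls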
HTRA1 inhibitor – inhibitors of human serine peptidase HTRA1. recombinant HTRA1, FP-rhodamine activity-based probe, fluorescence polarization. inhibition, % at 5.96 µM. AID 504803. hit rate 0.5% among 340,000. Q92743; in the data active means inhibition above about 36%;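 further: 0% = enzyme with DMSO and 100% = wells lacking enzyme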
SIAE confirm – confirmation of human SIAE inhibitors; shares compounds with SIAE inh; inhibition, % at 9.66 µM; SIAE FP-Rh activity-based probe, fluorescence polarization; hit rate 13% among 2,300;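 active means mean inhibition of the replicates above the hit cutoff set in the primary screen, cut at about 17% in these data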;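 further: 0% = SIAE with DMSO and probe and 100% = probe without SIAE; inhibitors lower polarization as more probe stays unbound to SIAE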
* hit, by the source's call; . = no result given. A selection: hits, their analogues and other compounds. The true share with any hit is near 2.6%.

SMILES	TCR CD3 inh	SIAE inh	PRMT1 inh	ABHD4 inh	HTRA1 inhibitor	SIAE confirm
O=C(N[C@H]1CC[C@@H]2SC[C@@H](C(=O)O)N2C1=O)OCC1c2ccccc2-c2ccccc21	.	6	-5	3	.	.
N#Cc1ccccc1N1CCN(C(=O)C2CCN(c3ncnc4c3sc3cccc(F)c34)CC2)CC1	.	2	-1	-11	.	.
Cc1cc(C)cc(C(=O)OCCCN(C)C2CN(Cc3cn(Cc4ccccc4F)nn3)S(=O)(=O)C2)c1 (stereo not given)	.	2	2	0	.	.
COc1ccc(N2CC(=O)N(c3ccc(OC)c(OC)c3)CC2=O)cc1OC	5	19*	-4	1	2	-3
Cc1ccc(NC(=S)NNC(=O)CSc2nnc(-c3ccc(C)cc3)n2C2CCCCC2)cc1	.	1	-2	18	.	.
CC(C)NC(=S)Nc1ccc2cn[nH]c2c1	11	19*	-1	0	9	-6
CC(=O)c1ccc(NC(=S)Nc2cccc3ccccc23)cc1	-6	32*	3	14	8	1
CC(C)(C)C(=O)N1CCN(c2nc3ccc(Cl)cc3s2)CC1	1	18*	-4	-3	-8	-2
COc1ccc(-c2cnnc(N/N=C/c3ccc(O)cc3)n2)cc1	2	0	3	7	4	.
c1ccc2[nH]c(CN3CCN(c4ncnc5c4oc4ccccc45)CC3)nc2c1	-9	20*	0	6	-6	-5
Cc1cccc(NC(=O)CCS(=O)(=O)c2ccccc2)c1C	.	-1	1	0	.	.
CC(=O)CC[C@H]1CC[C@]2(CCCN(C(=O)c3ccco3)C2)O1	.	-1	-3	1	.	.
COC(=O)[C@]12C[C@H](CC(=O)N3CCCC3)C(=O)N(Cc3ccco3)C1=C[C@H](C(C)C)O[C@@H]2C1CC1	.	-2	-1	4	.	.
O=C(/C=C/c1ccc([N+](=O)[O-])cc1)c1ccco1	4	-3	-3	-2	0	.
CC1=C(C(=O)N(C(C)C)C(C)C)CC(CC(=O)NCc2cccs2)C(=O)N1CCCN1CCCC1=O (stereo not given)	-6	21*	5	5	.	0
COc1ccc(-c2nn(-c3ccccc3)cc2/C=N/Nc2ccc3ccccc3n2)cc1OC	4	19*	1	-3	-38	8
CCCCn1c(N)c(N(C(=O)CSc2nnnn2-c2ccccc2)C2CCCC2)c(=O)[nH]c1=O	-8	22*	-2	1	-2	16
COc1ccc(-c2nc(-c3ccc4c(c3)OCO4)[nH]c2-c2ccc(OC)cc2)cc1	4	19*	-1	13	7	0
Cc1cc(O)cc(=O)n1-c1cc(C(F)(F)F)cc(C(F)(F)F)c1	-3	0	-3	0	.	.
Cc1cc(C)c2c(c1)/C(=N/NC(=S)Nc1ccc(F)cc1)CCC2	6	20*	-2	12	3	4
COc1ccc(Cn2cc([N+](=O)[O-])nc2C)cc1[N+](=O)[O-]	0	-6	4	0	-5	.
Cc1[nH]c(C)c(S(=O)(=O)NCc2ccco2)c1C(=O)N1CCCCC1	0	19*	1	2	8	11
COc1ccccc1NC(=S)N/N=C/c1ccc(O)cc1	-11	19*	0	2	-2	-2
Cc1ccc(NC(=S)NC2CC3CCCC(C2)N3Cc2ccco2)cc1 (stereo not given)	-4	26*	-1	1	-2	3
O=C(OCc1cn(Cc2cc(F)cc(F)c2)nn1)N1CCOCC1	.	5	-5	-1	.	.
SMILES	TCR CD3 inh	SIAE inh	PRMT1 inh	ABHD4 inh	HTRA1 inhibitor	SIAE confirm
CCOc1ccc(C2C(C(=O)OC)=CN(C(C)c3ccccc3)C=C2C(=O)OC)cc1 (stereo not given)	7	18*	-2	-8	-27	1
CCOC(=O)Cn1cc(CN2C(C(=O)OC)CN(Cc3ccc(Cl)cc3)CCS2(=O)=O)nn1 (stereo not given)	.	5	-4	0	.	.
CC(C)/C=N/Nc1nc(-c2ccc(Br)cc2)cs1	8	18*	1	13	-4	2
C#CCNC(=O)C[C@@H]1C(=O)N(Cc2ccc(OC)cc2)C2=CCN(C(=O)OC(C)(C)C)C[C@]21C(=O)OCC	.	3	-1	11	.	.
C[C@H]1[C@@H](N(C)CC2CCCCC2)CC[C@@]23CCCN2C(=O)CCC[C@@H]13	.	4	0	-1	.	.
O=C(OCC#CCSc1nnc(-c2ccc(F)cc2)o1)c1ccc(F)cc1	.	-1	-6	-11	.	.
CCCC(=O)N1CCC[C@]2(CC[C@@H](CCC(=O)N(CC)CC)O2)C1	.	-2	0	2	.	.
CCOC(=O)c1c(C(=O)OCC)c(C)n(CCc2ccccc2)c1C	3	31*	-2	0	1	20*
CN1CC(=O)N2[C@@H](C[C@]3(c4c[nH]c5ccccc45)c4ccccc4N(S(=O)(=O)c4ccccc4)[C@H]23)C1=O	.	1	1	2	.	.
CN(C)CC(=O)N[C@@H]1C[C@@H]2O[C@@H](CO)CC[C@@H]2O[C@@H]1CCc1ccc(C2=CCCCC2)cc1	.	-1	1	4	.	.
O=C(NNS(=O)(=O)c1ccccc1)C1CCN(S(=O)(=O)c2ccccc2)CC1	-3	-1	1	3	2	.
O=C(Cc1ccc2c(c1)OCO2)N1CCC(n2nc(-c3ccccc3)oc2=O)CC1	.	3	-4	-1	.	.
COCCOC(=O)C1=C(C)NC(=O)NC1c1cn(-c2ccccc2)nc1-c1cccs1 (stereo not given)	0	-1	-5	-4	-4	.
O=S(=O)(NCC(Nc1ccc(Cl)cc1)c1ccccc1)c1ccc(Cl)cc1 (stereo not given)	-3	19*	5	-32	-40	12
COc1ccc(-c2nc(SCC(=O)N(CC(C)C)c3c(N)n(Cc4ccccc4)c(=O)[nH]c3=O)n[nH]2)cc1	2	5	4	3	-6	.
Cc1ccccc1-c1nn(-c2ccc(F)cc2F)cc1CNCCCN(C)C	12	18*	-3	2	4	7
CC(C)NC(=O)CSc1nc2ccccc2n1CC(=O)N(C(C)C)C(C)C	-5	1	3	-18	0	.
O=c1[nH][nH]c(=O)n1-c1ccccc1	0	20*	-1	6	3	-2
CC1CCN(C(=O)CSc2nnc(CNC(=O)c3ccco3)o2)CC1	-2	22*	-1	0	2	1
Cc1occc1C(=O)NNC(=S)Nc1cccc([N+](=O)[O-])c1	4	22*	-1	8	4	3
COc1ccc(-c2[nH]c(-c3cccc(OC)c3)nc2SCC(=O)NC2CCCC2)cc1	0	24*	2	22	-10	2
CN(c1cccnc1)c1ccc(NC(=O)Cc2cn(Cc3ccccc3)c3ccccc23)cc1Br	2	21*	3	18	.	24*
Cc1nn(CC(=O)N2CCN(S(=O)(=O)c3ccccc3)CC2)c(C)c1[N+](=O)[O-]	5	18*	-4	-1	1	2
CCN1/C(=C/c2ccc3ccccc3[n+]2CCCS(=O)(=O)[O-])C=Cc2cc(C)ccc21	-5	-21	1	-38	-3	.
CCOC(=O)N1CCN(C(=O)C[C@H]2C[C@@]3(C(=O)OC)C(=C[C@H](C(C)C)O[C@@H]3C3CC3)N(CCc3ccc(OC)c(OC)c3)C2=O)CC1	.	-1	-3	1	.	.
COc1cccc(C2CC(=O)N3CN(c4ccccc4F)CSC3=C2C#N)c1 (stereo not given)	0	9	7	3	-11	.
